# Assay results reported in article PMC8745002 (European journal of immunology, 2021).
# Legend:
# [1] = In vitro plasma stability assay, human plasma; assay type: in vitro ADME; settings: 37 °C
# Method in brief: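 Compound in DMSO, diluted to a 0.1 mM working solution in DMSO:water (1:1, v/v). Mouse, rat or human plasma thawed and pre-warmed at 37 °C, then mixed 100:1 (plasma:working solution). Incubated at 37 °C, 5% CO2, shaking at 200 rpm. Half-life determined from this plasma incubation.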
# [2] = In vitro plasma stability assay, mouse plasma; assay type: in vitro ADME; settings: 37 °C, comparison in words
# SRBC-vaccinated mice [3] = experiment: SRBC vaccination mouse model, flow cytometry of splenic cells; assay type: in vivo, C57/BL6 mice; settings: FX1 80 mg/kg once daily, 8-day course; spleen, day 11
# Method in brief: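 Male C57/BL6 mice, 8–12 weeks old, given 100 µL 10% SRBC i.p. on day 0. Compound dosed in 100 µL vehicle from day 3; vehicle controls matched. Spleens taken on day 11 and meshed through a 70 µm strainer. Cells spun 2000 rpm for 10 min, washed in PBS with 2% FBS. Two million mononuclear cells stained for surface and intracellular markers, analysed on a 4-laser LSRII.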
# SRBC-vaccinated mice [4] = experiment: SRBC-specific IgM and IgG1 detection in plasma by flow cytometry; assay type: in vivo, C57/BL6 mice; settings: mice receiving FX1 (80 mg/kg once daily)
# Method in brief: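 Plasma taken on day 11 from SRBC-vaccinated (100 µL 10% i.p.) male C57/BL6 mice given compound or vehicle (100 µL) from day 3, diluted 1:5 in PBS. 5 µL incubated with 20 µL 2% SRBC for 5 min, then 20 min with fluorescent anti-mouse IgM or IgG1. Washed, fixed in 1% PFA, read by flow with isotype controls. MFI normalised to unvaccinated-mouse plasma, as fold change.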
# SRBC-vaccinated mice [5] = experiment: Mouse pan IgG and IgM ELISA; assay type: in vivo, C57/BL6 mice; settings: 11 days after vaccination
# Method in brief: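 Male C57/BL6 mice, 8–12 weeks old, given 100 µL 10% SRBC i.p. on day 0. From 3 days later, 8-day course of test compound (100 µL vehicle, once or three times daily, 5 h apart) or vehicle on the same schedule. Plasma collected at CO2 euthanasia on day 11. Total IgG and IgM measured by commercial ELISA kit per manufacturer. Welch test.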
# BCL6 = settings: cited from earlier work
# [6] = cited from earlier work
# rhesus macaque = settings: FX1 treatment; cited from earlier work
smiles,measurement,setting,value
O=C(O)CCN1C(=O)/C(=C2/C(=O)Nc3ccc(Cl)cc32)SC1=S [FX1],T1/2 in human plasma,[1],3.29 h
same,stability (T1/2) in mouse plasma,[2],significantly longer stability over AP-4-287 in mouse plasma
same,GC B cells,SRBC-vaccinated mice [3],can lower GC B
same,frequency of CD4+ Tfh within GCs,SRBC-vaccinated mice [3],did not reduce
same,SRBC-specific IgM and IgG1 vs vehicle,SRBC-vaccinated mice [4],Lower
same,total titer of plasma pan IgG and IgM vs vehicle,SRBC-vaccinated mice [5],no difference
same,affinity compared with natural ligand (SMRT),BCL6,higher affinity than its natural ligand (SMRT)
same,aqueous solubility,[6],poor aqueous solubility
same,lymphoid hyperplasia,rhesus macaque,reversal of lymphoid hyperplasia
